Screening results: PubChem BioAssay, several laboratories
This is a sample that favours compounds with a hit; in the whole collection about 2.5% have one here.
MC4R antagonist – antagonists of human melanocortin 4 receptor (MC4R); inhibition, % at 6.5 µM; MC4R-expressing cells, MTII-stimulated cAMP, LANCE TR-FRET; P32245; actives 0.48% (n = 360,000);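 active = inhibition above its plate's cutoff, the mean of tested wells on that plate plus 3 SD, cut at about 29% in these data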;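 also: 0% = Melanotan II alone and 100% = Melanotan II plus saturating MCL0020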
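Material: human MC4R-expressing U2OS cells. Probe or stimulus: Melanotan II challenge. Dosing: 6.5 µM single dose. Times: 30-min compound, 1-h challenge, 1-h detection, room temperature. Technique: TR-FRET with Eu-cAMP and labeled anti-cAMP, 671 nm. Replication: singlicate.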
Exocytosis inh – blocks lytic granule exocytosis. TALL-104 LAMP-1 surface exposure, flow cytometry; cells stimulated with thapsigargin and PMA. inhibition, % at 10 µM. actives 0.66% (n = 360,000). AID 651702;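 active = inhibition above about 55%, limit read from the data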
A1 inh – inhibitors of the anti-apoptotic protein A1, read as caspase activation | caspase activation, % (concentration not given with the values) | actives 0.066% (n = 330,000) | MEF A1-2A-BIM cells, Caspase-Glo 3/7 luminescence, 3 h; percent of clofoctol response, vehicle zero;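 active = over half of replicate activation scores above 10%, or exactly half above 10 with the replicate mean above 10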
NTR1 agonist – NTR1 (human) agonism; activation, % at 20 µM; NTR1-U2OS beta-arrestin-GFP spot imaging, agonist mode; P30989; actives 0.17% (n = 330,000); AID 493036;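 active = activation at or above 40% of the spot to cytoplasm intensity ratio, with at least 20 cells analyzed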;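 also: 0% = DMSO without peptide and 100% = 100 nM NTR1 peptide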
MC4R ag barr – human MC4R agonism via beta-arrestin. P32245. U2OS MC4R beta-arrestin complementation, luminescence; percent of melanotan II response, DMSO zero. activation, % at 8.9 µM. actives 0.98% (n = 360,000);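 active = activation above a per-plate cutoff, the mean activation of sample wells on that plate plus 3 SD, cut at about 8% in these data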
sPLA2-III inh – Blocks human group III sPLA2 activity. Q9NZ20. QFRET BODIPY PC-A2 liposome hydrolysis, fluorescence. inhibition, % at 12.2 µM. actives 0.56% (n = 370,000). AID 743126;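 active = inhibition above mean plus 3 SD of compounds lying within the high and low control bounds, cut at about 19% in these data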;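 also: 0% = median of test compound wells and 100% = no enzyme DMSO wells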
Target sequence (Q9NZ20 whole entry, looked up): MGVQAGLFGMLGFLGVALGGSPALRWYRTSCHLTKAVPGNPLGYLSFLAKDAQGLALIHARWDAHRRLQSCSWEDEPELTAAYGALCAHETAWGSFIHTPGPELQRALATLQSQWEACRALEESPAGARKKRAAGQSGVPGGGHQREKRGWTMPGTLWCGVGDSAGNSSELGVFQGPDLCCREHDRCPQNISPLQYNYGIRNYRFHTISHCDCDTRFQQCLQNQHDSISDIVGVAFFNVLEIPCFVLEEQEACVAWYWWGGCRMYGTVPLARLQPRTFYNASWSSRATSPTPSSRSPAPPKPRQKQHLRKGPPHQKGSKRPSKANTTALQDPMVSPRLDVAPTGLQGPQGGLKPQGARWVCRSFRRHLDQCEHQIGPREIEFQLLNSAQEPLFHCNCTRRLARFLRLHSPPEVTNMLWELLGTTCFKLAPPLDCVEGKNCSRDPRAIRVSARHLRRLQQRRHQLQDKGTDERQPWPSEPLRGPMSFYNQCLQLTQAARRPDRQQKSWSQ
U2OS cAMP counter – U2OS forskolin cAMP inhibition counter-screen; AID 602193; actives 26% (n = 1,600); parental U2OS, LANCE TR-FRET; inhibition, % at 6.5 µM; shares compounds with MC4R antagonist;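 active = mean inhibition over triplicates above the low-control well mean plus 3 SD, set per campaign, cut at about 13% in these data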;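 also: signal is single emission at 671 nm which falls as cellular cAMP rises; 0% = forskolin-stimulated wells and 100% = buffer without forskolin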
MC4R antag conf – human MC4R cAMP antagonism confirmation; inhibition, % at 6.5 µM; shares compounds with MC4R antagonist; MC4R-expressing cells, MTII-stimulated cAMP, TR-FRET; actives 27% (n = 1,600); AID 602195; in the data active = inhibition above about 29%;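 also: 0% = agonist stimulated wells alone and 100% = agonist stimulated wells plus saturating reference antagonist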
An asterisk follows results filed as active; ? = inconclusive; · = not tested or not shown.

SMILES | MC4R antagonist | Exocytosis inh | A1 inh | NTR1 agonist | MC4R ag barr | sPLA2-III inh | U2OS cAMP counter | MC4R antag conf
FC(F)(F)c1ccc(Cl)c(NC(=S)N/N=C/c2ccccc2C(F)(F)F)c1 | 7 | -4 | 1 | 5 | 1 | -4 | · | ·
Cc1cc(C)c(NC(=S)NC(=O)c2ccc(-c3ccccc3)cc2)c(C)c1 | 32* | 4 | 0 | · | -1 | 9 | -12 | -17
CCOC(=O)c1c(NC(=O)CSc2ncnc3ccccc23)sc(C(C)=O)c1C | 3 | 1 | 0 | 2 | -2 | 5 | · | ·
O=C(Nc1ccccc1)OC1CC2CC1[C@H]1CCCCN1[C@H]2Cc1ccccc1 (stereo not given in full) | · | · | · | · | · | -6 | · | ·
Cc1nc(SCCC(=O)O)c2ccccc2n1 | 54* | -3 | 0 | -1 | 1 | 3 | 19* | 34*
CCOc1ccc(-n2ccnc(SCC(=O)Nc3ccc(CC)cc3)c2=O)cc1 | 5 | 20 | 2 | 2 | 1 | -4 | · | ·
C=CCN(C(=O)Cc1cccs1)c1nc(-c2ccc(S(C)(=O)=O)cc2)cs1 | 5 | 6 | 2 | 2 | 2 | -14 | · | ·
CCc1ccccc1NC(=O)Cn1cccc1C1=NC(c2ccccc2)CO1 (stereo not given) | 4 | 2 | 0 | 1 | 4 | 6 | · | ·
Cc1ccc(C)c(NC(=O)c2sc(Cl)nc2-c2ccccc2)c1 | 37* | -6 | ? | 11 | 3 | -1 | 15* | 32*
CC(=O)NC(CC(=O)OCC(=O)c1c(N)n(C)c(=O)n(C)c1=O)c1ccccc1 (stereo not given) | 30* | 17 | 0 | 1 | -2 | 15 | 7 | 5
N/C(=N\OC(=O)c1ccc(Cl)c([N+](=O)[O-])c1)c1ccccc1 | 44* | 6 | -3 | 3 | -1 | 14 | 22* | 36*
O=C(Nc1ccc2oc(-c3ccccc3)nc2c1)c1ccccc1F | 7 | 0 | 0 | -3 | 0 | -1 | · | ·
CCCc1nnc(NC(=O)c2nc(S(=O)(=O)Cc3ccc(C)cc3)ncc2Cl)s1 | 52* | 6 | 1 | 0 | -5 | -8 | 22* | 36*
Cc1cc(NC(=O)CSc2nc3ccccc3cc2C#N)no1 | 51* | 4 | 1 | 0 | 0 | 2 | 7 | 0
CCOc1ccc(NC(=O)CSc2ccccc2N)cc1 | 32* | -1 | ? | 0 | 3 | 4 | -5 | -12
CC(C)(C)c1ccc(OCC(=O)NNC(=S)NC(=O)c2ccccc2[N+](=O)[O-])c(Br)c1 | 8 | -8 | 1 | 1 | -5 | -3 | · | ·
CCOC(=O)c1cnc2ccc(OCC)cc2c1NCc1cccnc1 | 25 | -4 | 2 | 5 | 2 | 3 | · | ·
CC1CCCC(C)N1C(=O)COC(=O)CNC(=O)c1ccc(Cl)cc1Cl (stereo not given) | 29* | -1 | 0 | 2 | -1 | 9 | 18* | 19
CC(=O)Nc1cccc(-c2cc(NC(C)=O)c3ncc(-c4ccc(C(C)=O)cc4)n3c2)c1 | 33* | 0 | · | · | 9.0* | 16 | 3 | 16
O=C(Nc1ccc(Cl)cn1)C1CCCN(c2ncnc3c2nc2n3CCCCC2)C1 (stereo not given) | 30* | -4 | 0 | 6 | -1 | -4 | -2 | 7
Cc1cc(N2CCN(C(=O)OC(C)(C)C)C[C@H]2C)ccc1N1CCN(Cc2ccccc2)[C@@H](C)C1 | · | · | · | · | · | 7 | · | ·
COc1ccc(N2CCN(C(=O)COc3ccc4c(C)cc(=O)oc4c3C)CC2)cc1 | 10 | 5 | 0 | 1 | -1 | 8 | · | ·
CCCc1nnc(NC(=O)CC(C)c2ccccc2)s1 (stereo not given) | 30* | -19 | 1 | 1 | 2 | -12 | -15 | -29
COc1ccc(CCNC(=O)Cn2nc(C)n3nc(-c4ccccc4)cc3c2=O)cc1OC | 3 | 0 | 0 | 1 | -3 | -3 | · | ·
CC1CC(C)CN(C(=O)Nc2ccc(Br)cc2)C1 (stereo not given) | 30* | 3 | 0 | -1 | 2 | -1 | -3 | -8
SMILES | MC4R antagonist | Exocytosis inh | A1 inh | NTR1 agonist | MC4R ag barr | sPLA2-III inh | U2OS cAMP counter | MC4R antag conf
C=CCn1c(C)cc(C(=O)COc2ccc(N(C)S(=O)(=O)c3ccc(NC(C)=O)cc3)cc2)c1C | 40* | -4 | 1 | 2 | 2 | -7 | -1 | 5
CCOC(=O)N(C)C[C@H]1OCc2cn(nn2)CCCC(=O)N([C@@H](C)CO)C[C@@H]1C | · | · | · | · | · | 1 | · | ·
O=C(CCC1CCCC1)Nc1cccc(Cc2ccncc2)c1 | 33* | -1 | 0 | 0 | 1 | -10 | -3 | -14
COc1cccc(CNC(=O)[C@H]2CCCN2C(=O)[C@H]2CCCN2C(=O)c2ccc(Cl)cc2)c1 | · | · | · | · | · | -1 | · | ·
Cc1noc(C)c1S(=O)(=O)N(CC(=O)NCc1ccccc1)c1ccc(C(C)C)cc1 | 0 | -1 | -2 | 1 | 0 | 0 | · | ·
Oc1c(N=NC(=S)Nc2ccccc2F)c2ccccc2n1Cc1ccccc1 | 5 | 7 | -1 | 1 | -3 | 0 | · | ·
COc1ccc(C(=O)C2(C(=O)Nc3cc(C)cc(C)c3)CC(c3ccccn3)=NO2)cc1 (stereo not given) | · | · | · | · | · | -5 | · | ·
COc1cc(-c2nc3ccc4ccccc4c3c3c2CCC3)cc(OC)c1OC | 32* | 1 | 0 | 8 | 0 | 2 | -1 | 31*
CCOCc1nc(N)nc(N)c1-c1cccc(Cl)c1 | 31* | -8 | · | · | -1 | 8 | -1 | 0
O=C(CNC(=O)c1ccc(Cl)cc1Cl)OCn1nnc2ccccc2c1=O | 32* | 4 | -1 | 0 | -2 | 2 | 17* | 21
Cc1nc2c(sc3nc(N4CCOCC4)c4c(c32)CC(C)(C)OC4)c(-c2ccccc2)c1C(=O)O | 40* | -2 | 1 | 5 | 0 | -7 | 12 | 20
O=C1C=CC(=O)N1CCNc1ncc(C(F)(F)F)cc1Cl | 53* | 25 | · | 29 | -2 | 4 | -5 | 24
O=C(NCCc1ccccc1F)c1ccc(Sc2ccccc2Cl)c([N+](=O)[O-])c1 | · | · | · | · | · | -2 | · | ·
Cc1ccc(-n2c(SCC(=O)Nc3ccc4c(c3)OCCO4)nnc2-c2cccnc2)cc1 | · | · | · | · | · | -5 | · | ·
